From ChEMBL document CHEMBL1156077, “Piperazinyl-glutamate-pyrimidines as potent P2Y12 antagonists for inhibition of platelet aggregation” (Bioorg Med Chem Lett, 2009)

Tests used:
[1] = biological target: T1, P2Y purinoceptor 12 (Homo sapiens, UniProt Q9H244); experiment: Ratio of compound IC50 to AZD-6140 IC50 for P2Y12 receptor in human platelet rich plasma assessed as inhibition of ADP-induced platelet aggregation by light transmission aggregometry
Method in brief: (§1)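 Human platelet-rich plasma was pre-incubated 5 min at 37 °C with compound across seven concentrations (10 down to 0.156). Aggregation was started with ADP (20, final) and followed by light transmission at 626 nm for 15 min at 37 °C. Duplicate concentration-response data were read at the 15-min end-point. IC50 was divided by the IC50 of AZD-6140 run on the same plate.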

[2] = biological target: CYP2C9 (Homo sapiens, UniProt P11712); experiment: Inhibition of CYP2C9 at 3 uM after 30 mins; type: ADME
Method in brief: (§2)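 Each CYP isoform assayed separately at a single 3 µM compound concentration in duplicate, with at least one isoform-specific positive control inhibitor. Incubation 30 min at 37 °C; end-point measurement gives percent inhibition.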

[3] = biological target: T1, P2Y purinoceptor 12; experiment: Ratio of compound IC50 to thienopyrimidine IC50 for P2Y12 receptor in human platelet rich plasma assessed as inhibition of ADP-induced platelet aggregation by light transmission aggregometry
Method in brief: as §1, with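 “the thienopyrimidine reference” for “AZD-6140”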

[4] = Selectivity for human P2Y12 receptor over P2Y13
[5] = biological target: T2, CYP1A2 (Homo sapiens, UniProt P05177); experiment: Inhibition of CYP1A2 at 3 uM after 30 mins; type: ADME; method in brief: as §2
T2 sequence (P05177 whole entry): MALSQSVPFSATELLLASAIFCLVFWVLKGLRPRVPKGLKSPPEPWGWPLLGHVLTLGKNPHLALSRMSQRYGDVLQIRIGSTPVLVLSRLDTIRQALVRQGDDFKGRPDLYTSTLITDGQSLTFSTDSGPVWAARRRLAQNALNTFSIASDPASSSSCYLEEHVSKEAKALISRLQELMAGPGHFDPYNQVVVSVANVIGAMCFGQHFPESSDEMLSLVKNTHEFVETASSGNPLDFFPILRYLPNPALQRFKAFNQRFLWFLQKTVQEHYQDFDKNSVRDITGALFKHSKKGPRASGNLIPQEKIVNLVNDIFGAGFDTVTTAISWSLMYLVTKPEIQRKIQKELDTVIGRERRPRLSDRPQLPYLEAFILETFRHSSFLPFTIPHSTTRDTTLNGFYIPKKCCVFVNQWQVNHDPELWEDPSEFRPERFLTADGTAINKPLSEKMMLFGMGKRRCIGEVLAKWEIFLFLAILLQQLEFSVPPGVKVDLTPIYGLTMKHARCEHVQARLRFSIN

[6] = biological target: T1, P2Y purinoceptor 12; experiment: Binding affinity at human recombinant P2Y12 receptor expressed in CHO cells by radioligand binding assay; type: cell-based
Method in brief: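 Washed membranes from CHO cells transfected with synthetic human P2Y12 gene. Compounds as 7-point threefold dilutions, triplicate, 1 h at room temperature. Nonspecific binding defined with 300 nM 2-MeSADP. Filtered, washed with ice-cold Tris pH 7.4. Single-site fit; IC50 converted to Ki by Cheng–Prusoff, geometric mean of n≥2.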

[7] = biological target: CYP3A4 (Homo sapiens, UniProt P08684); experiment: Inhibition of CYP3A4 at 3 uM after 30 mins; type: ADME; method in brief: as §2
[8] = Effective half life in Sprague-Dawley rat at 2 mg/kg, iv and 5 mg/kg, po; type: ADME, organism-based; details: in vivo
[9] = tested on: Liver microsomes; experiment: Metabolic stability in human liver microsomes assessed as compound remaining; type: ADME, Microsome
Method in brief: (§3)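 Compounds incubated 30 min with human or rat liver microsomes; percent of parent compound remaining measured.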

[10] = biological target: hERG (KCNH2) (Homo sapiens, UniProt Q12809); experiment: Displacement of Cy3B-tagged N-desmethyl dofetilide from human ERG expressed in HEK cells at 10 uM after 120 mins; type: cell-based, HEK293; details: HEK cells that express human ERG, probe Cy3B-tagged N-desmethyl dofetilide
Method in brief: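 Fluorescence polarization competition assay with HEK-hERG membrane homogenates and Cy3B-tagged N-desmethyl dofetilide tracer. Compound tested at a single 10 µM concentration, 120 min incubation, end-point read for percent inhibition.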

[11] = Selectivity for human P2Y12 receptor over P2Y1
[12] = tested on: Liver microsomes; experiment: Metabolic stability in rat liver microsomes assessed as compound remaining; type: ADME, Microsome; method in brief: as §3
[13] = Volume of distribution at steady state in Sprague-Dawley rat at 2 mg/kg, iv and 5 mg/kg, po; type: ADME, organism-based; details: in vivo, read-out: Vdss
[14] = biological target: CYP2D6 (Homo sapiens, UniProt P10635); experiment: Inhibition of CYP2D6 at 3 uM after 30 mins; type: ADME; method in brief: as §2
[15] = Clearance in Sprague-Dawley rat at 2 mg/kg, iv and 5 mg/kg, po; type: ADME, organism-based; details: in vivo

T1 sequence (Q9H244 whole entry): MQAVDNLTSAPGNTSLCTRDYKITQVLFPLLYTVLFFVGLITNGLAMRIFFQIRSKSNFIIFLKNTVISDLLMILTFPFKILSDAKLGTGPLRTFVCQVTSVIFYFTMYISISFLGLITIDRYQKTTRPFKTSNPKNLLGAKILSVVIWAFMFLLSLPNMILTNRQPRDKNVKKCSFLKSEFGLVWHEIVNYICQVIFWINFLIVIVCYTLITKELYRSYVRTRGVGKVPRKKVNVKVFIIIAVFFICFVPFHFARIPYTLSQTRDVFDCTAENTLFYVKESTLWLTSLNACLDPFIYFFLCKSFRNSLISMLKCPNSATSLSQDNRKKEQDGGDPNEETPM
CYP2D6, sequence (P10635 whole entry): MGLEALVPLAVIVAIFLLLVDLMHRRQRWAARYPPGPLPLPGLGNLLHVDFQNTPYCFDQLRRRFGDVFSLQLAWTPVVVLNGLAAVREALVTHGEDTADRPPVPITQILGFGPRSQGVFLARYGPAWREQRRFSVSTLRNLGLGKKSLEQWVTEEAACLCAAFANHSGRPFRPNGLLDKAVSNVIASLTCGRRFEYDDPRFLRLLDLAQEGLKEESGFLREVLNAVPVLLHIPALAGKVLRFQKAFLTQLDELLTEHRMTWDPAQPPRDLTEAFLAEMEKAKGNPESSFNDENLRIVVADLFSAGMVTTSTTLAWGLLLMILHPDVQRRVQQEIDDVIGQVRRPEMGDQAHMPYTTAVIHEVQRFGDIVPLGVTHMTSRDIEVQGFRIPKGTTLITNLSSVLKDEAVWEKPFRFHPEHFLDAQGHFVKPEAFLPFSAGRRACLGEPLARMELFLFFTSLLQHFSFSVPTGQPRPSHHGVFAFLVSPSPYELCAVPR
hERG (KCNH2), sequence (Q12809 whole entry): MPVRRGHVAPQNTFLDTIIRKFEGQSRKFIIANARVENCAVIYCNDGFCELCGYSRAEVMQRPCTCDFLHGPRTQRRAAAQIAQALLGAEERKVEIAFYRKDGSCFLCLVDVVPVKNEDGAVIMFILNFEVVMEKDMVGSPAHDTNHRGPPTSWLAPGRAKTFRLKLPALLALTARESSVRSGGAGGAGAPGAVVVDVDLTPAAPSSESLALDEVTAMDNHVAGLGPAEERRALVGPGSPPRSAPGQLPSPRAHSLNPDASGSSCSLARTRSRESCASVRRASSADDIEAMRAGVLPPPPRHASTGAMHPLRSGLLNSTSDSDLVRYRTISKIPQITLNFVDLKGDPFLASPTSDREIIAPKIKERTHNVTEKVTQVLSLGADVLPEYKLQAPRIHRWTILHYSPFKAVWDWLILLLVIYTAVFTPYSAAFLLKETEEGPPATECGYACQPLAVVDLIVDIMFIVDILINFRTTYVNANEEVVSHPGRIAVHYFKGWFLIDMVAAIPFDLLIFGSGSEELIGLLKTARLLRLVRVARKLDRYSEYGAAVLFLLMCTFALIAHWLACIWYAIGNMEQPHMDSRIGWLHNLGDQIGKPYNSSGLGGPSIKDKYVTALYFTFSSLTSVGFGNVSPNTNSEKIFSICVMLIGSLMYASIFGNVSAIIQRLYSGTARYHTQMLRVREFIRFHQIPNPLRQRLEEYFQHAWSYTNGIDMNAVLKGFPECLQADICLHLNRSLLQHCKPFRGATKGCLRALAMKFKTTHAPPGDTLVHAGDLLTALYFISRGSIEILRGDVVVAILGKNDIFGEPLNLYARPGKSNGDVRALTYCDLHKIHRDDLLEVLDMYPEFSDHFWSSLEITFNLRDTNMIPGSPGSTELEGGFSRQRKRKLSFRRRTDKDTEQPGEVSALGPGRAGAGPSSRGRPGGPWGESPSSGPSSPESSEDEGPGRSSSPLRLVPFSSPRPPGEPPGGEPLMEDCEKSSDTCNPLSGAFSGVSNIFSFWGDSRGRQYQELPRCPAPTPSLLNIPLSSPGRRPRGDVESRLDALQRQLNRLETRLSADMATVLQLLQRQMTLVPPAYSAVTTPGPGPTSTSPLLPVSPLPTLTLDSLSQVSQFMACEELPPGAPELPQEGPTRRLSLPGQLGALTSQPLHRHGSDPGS
CYP2C9, sequence (P11712 whole entry, canonical isoform): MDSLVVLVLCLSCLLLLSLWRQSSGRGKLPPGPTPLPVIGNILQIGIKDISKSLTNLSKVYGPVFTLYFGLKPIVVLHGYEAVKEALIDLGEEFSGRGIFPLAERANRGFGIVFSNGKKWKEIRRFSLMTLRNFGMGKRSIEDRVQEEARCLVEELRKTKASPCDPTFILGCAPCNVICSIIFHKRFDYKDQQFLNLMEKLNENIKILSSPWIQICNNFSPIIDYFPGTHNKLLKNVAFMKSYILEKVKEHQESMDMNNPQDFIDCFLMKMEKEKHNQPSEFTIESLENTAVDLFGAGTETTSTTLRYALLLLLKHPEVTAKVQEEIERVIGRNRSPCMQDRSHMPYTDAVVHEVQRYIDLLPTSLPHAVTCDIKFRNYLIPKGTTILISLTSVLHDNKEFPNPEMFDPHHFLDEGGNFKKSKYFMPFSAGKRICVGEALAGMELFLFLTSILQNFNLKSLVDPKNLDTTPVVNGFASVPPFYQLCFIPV
CYP3A4, sequence (P08684 whole entry): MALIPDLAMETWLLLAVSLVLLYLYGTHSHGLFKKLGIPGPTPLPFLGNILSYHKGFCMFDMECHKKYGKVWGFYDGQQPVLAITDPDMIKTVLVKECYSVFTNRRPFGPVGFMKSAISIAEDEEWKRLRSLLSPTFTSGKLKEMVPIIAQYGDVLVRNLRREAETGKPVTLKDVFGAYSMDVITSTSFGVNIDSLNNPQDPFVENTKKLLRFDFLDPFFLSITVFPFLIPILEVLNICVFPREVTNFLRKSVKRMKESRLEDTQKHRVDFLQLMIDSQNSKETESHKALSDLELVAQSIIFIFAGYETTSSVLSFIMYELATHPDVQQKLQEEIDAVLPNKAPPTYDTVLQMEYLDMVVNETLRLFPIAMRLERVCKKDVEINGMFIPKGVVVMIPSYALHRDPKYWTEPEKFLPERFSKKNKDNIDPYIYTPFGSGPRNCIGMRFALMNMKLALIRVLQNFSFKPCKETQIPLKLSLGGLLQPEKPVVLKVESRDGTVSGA

| SMILES | Ratio IC50 [1] | inhibition at 0.5 h, 3 µM [2] | Ratio IC50 [3] | fold change (FC) [4] | inhibition at 0.5 h, 3 µM [5] | Ki [6] | inhibition at 0.5 h, 3 µM [7] | half-life [8] | Stability [9] | inhibition at 2 h, 10 µM [10] | fold change (FC) [11] | Stability [12] | Vd [13] | inhibition at 0.5 h, 3 µM [14] | clearance [15] |
| --- | --- | --- | --- | --- | --- | --- | --- | --- | --- | --- | --- | --- | --- | --- | --- |
| CCCCCOC(=O)N1CCN(C(=O)[C@H](CCC(=O)O)NC(=O)c2cc(N3CCC(OCCO)CC3)nc(-c3ccccc3)n2)CC1 | 0.9 | < 25% | 0.4 | > 340 | < 25% | 0.71 nM | < 25% | 30 min | > 80% | < 25% | > 340 | > 80% | 0.8 L/kg | < 25% | 18 mL/min/kg |
| CCCCCOC(=O)N1CCN(C(=O)[C@H](CCC(=O)O)NC(=O)c2cc(N3CCC(N4CCCC4)CC3)nc(-c3ccccc3)n2)CC1 | 0.4 | < 25% | 0.1 | > 340 | < 25% | 1.5 nM | < 25% |  | > 80% | < 25% | > 340 | > 80% |  | < 25% |  |
| CCCCCOC(=O)N1CCN(C(=O)[C@H](CCC(=O)O)NC(=O)c2nc(OCCCN3CCOCC3)cc(-c3ccccc3)n2)CC1 | 6.6 |  | 1.2 | > 340 |  | 11 nM |  |  |  |  | > 340 |  |  |  |  |
| CCCCCOC(=O)N1CCN(C(=O)[C@H](CCC(=O)O)NC(=O)c2cc(N3CCN(CC(=O)N4CCCC4)CC3)nc(-c3ccccc3)n2)CC1 | 1.5 |  | 0.2 | > 340 |  | 2.1 nM |  |  |  |  | > 340 |  |  |  |  |
| CCCCOC(=O)N1CCN(C(=O)[C@H](CCC(=O)O)NC(=O)c2cc(N3CCC(C(=O)N(CC)CC)CC3)nc(-c3ccccc3)n2)CC1 | 0.6 |  | 0.1 | > 340 |  | 0.79 nM |  |  |  |  | > 340 |  |  |  |  |
| CCCCCOC(=O)N1CCN(C(=O)[C@H](CCC(=O)O)NC(=O)c2cc(N3CCC(CN(CC)CC)CC3)nc(-c3ccccc3)n2)CC1 | 0.8 |  | 0.2 | > 340 |  | 0.61 nM |  |  |  |  | > 340 |  |  |  |  |
| CCCCCOC(=O)N1CCN(C(=O)[C@H](CCC(=O)O)NC(=O)c2cc(N3CCC(CC(=O)N(CC)CC)CC3)nc(-c3ccccc3)n2)CC1 | 3.3 |  | 0.6 | > 340 |  | 3.1 nM |  |  |  |  | > 340 |  |  |  |  |
| CCCCCOC(=O)N1CCN(C(=O)[C@H](CCC(=O)O)NC(=O)c2nc(-c3ccccc3)cc(N3CCN(C(N)=O)CC3)n2)CC1 | 4.7 |  | 1 | > 340 |  | 5.8 nM |  |  |  |  | > 340 |  |  |  |  |
| CCCCCOC(=O)N1CCN(C(=O)[C@H](CCC(=O)O)NC(=O)c2cc(N3CC(OCC)C3)nc(-c3ccccc3)n2)CC1 | 3.4 |  | 1 | > 340 |  | 1.2 nM |  |  |  |  | > 340 |  |  |  |  |
| CCCCCOC(=O)N1CCN(C(=O)[C@H](CCC(=O)O)NC(=O)c2cc(N3CCN(CCOC)CC3)nc(-c3ccccc3)n2)CC1 | 1.5 |  | 0.3 | > 340 |  | 2.3 nM |  |  |  |  | > 340 |  |  |  |  |
| CCCCOC(=O)N1CCN(C(=O)[C@H](CCC(=O)O)NC(=O)c2cc(OCC3CCNCC3)nc(-c3ccccc3)n2)CC1 | 1 |  | 0.3 | > 340 |  | 16 nM |  |  |  |  | > 340 |  |  |  |  |
| CCCCOC(=O)N1CCN(C(=O)[C@H](CCC(=O)O)NC(=O)c2cc(OC3CCN(C(C)C)CC3)nc(-c3ccccc3)n2)CC1 | 2.8 |  | 0.8 | > 340 |  | 19 nM |  |  |  |  | > 340 |  |  |  |  |
| CCCCOC(=O)N1CCN(C(=O)[C@H](CCC(=O)O)NC(=O)c2cc(OCCN(CC)CC)nc(-c3ccccc3)n2)CC1 | 4.3 |  | 1.1 | > 340 |  | 72 nM |  |  |  |  | > 340 |  |  |  |  |
| CCCCCOC(=O)N1CCN(C(=O)[C@H](CCC(=O)O)NC(=O)c2nc(-c3ccccc3)cc(N3CCC(CNCC)CC3)n2)CC1 | 1.6 |  | 0.4 | > 340 |  | 11 nM |  |  |  |  | > 340 |  |  |  |  |
| CCCCOC(=O)N1CCN(C(=O)[C@H](CCC(=O)O)NC(=O)c2cc(OCC3CCCO3)nc(-c3ccccc3)n2)CC1 (some centres not stated) | 3.8 |  | 1.4 | > 340 |  | 55 nM |  |  |  |  | > 340 |  |  |  |  |
| CCCCCOC(=O)N1CCN(C(=O)[C@H](CCC(=O)O)NC(=O)c2cc(N3CCC(CC(=O)N4CCCC4)CC3)nc(-c3ccccc3)n2)CC1 | 2 |  | 0.3 | > 340 |  | 1.6 nM |  |  |  |  | > 340 |  |  |  |  |
| CCCCOC(=O)N1CCN(C(=O)[C@H](CCC(=O)O)NC(=O)c2cc(N3CCC(C(=O)N4CCCC4)CC3)nc(-c3ccccc3)n2)CC1 | 0.4 |  | 0.08 | > 340 |  | 0.7 nM |  |  |  |  | > 340 |  |  |  |  |
| CCCCCOC(=O)N1CCN(C(=O)[C@H](CCC(=O)O)NC(=O)c2cc(N3CCC(CC(=O)NC)CC3)nc(-c3ccccc3)n2)CC1 | 1.2 |  | 0.2 | > 340 |  | 0.9 nM |  |  |  |  | > 340 |  |  |  |  |
| CCCCOC(=O)N1CCN(C(=O)[C@H](CCC(=O)O)NC(=O)c2cc(N3CCC(CCOC)CC3)nc(-c3ccccc3)n2)CC1 | 2.1 |  | 0.5 | > 340 |  | 2 nM |  |  |  |  | > 340 |  |  |  |  |
| CCCCCOC(=O)N1CCN(C(=O)[C@H](CCC(=O)O)NC(=O)c2cc(N3CCC(COCCOC)CC3)nc(-c3ccccc3)n2)CC1 | 1.2 |  | 0.3 | > 340 |  | 4.3 nM |  |  |  |  | > 340 |  |  |  |  |
| CCCCCOC(=O)N1CCN(C(=O)[C@H](CCC(=O)O)NC(=O)c2cc(N3CCC(CNCC)CC3)nc(-c3ccccc3)n2)CC1 | 0.7 |  | 0.1 | > 340 |  | 2.2 nM |  |  |  |  | > 340 |  |  |  |  |
| CCCCCOC(=O)N1CCN(C(=O)[C@H](CCC(=O)O)NC(=O)c2nc(-c3ccccc3)cc(N3CCN(CCOC)CC3)n2)CC1 | 8.3 |  | 1.6 | > 340 |  | 12 nM |  |  |  |  | > 340 |  |  |  |  |
| CCCCCOC(=O)N1CCN(C(=O)[C@H](CCC(=O)O)NC(=O)c2cc(N3CCC(C(N)=O)CC3)nc(-c3ccccc3)n2)CC1 | 0.7 | < 25% | 0.1 | > 340 | < 25% | 2 nM | < 25% | 24 min | > 80% | < 25% | > 340 | > 80% | 2.4 L/kg | < 25% | 68 mL/min/kg |
